Measured values reported in ChEMBL document CHEMBL1132360, “N-Substituted (2,3-dihydro-1,4-benzodioxin-2-yl)methylamine derivatives as D(2) antagonists/5-HT(1A) partial agonists with potential as atypical antipsychotic agents” (J Med Chem, 1999).
pKi: −log10 of the molar value.

Tests used:
[1] = molecular target: T1, 5-hydroxytryptamine receptor 1A (Rattus norvegicus, UniProt P19327); assay: Binding affinity towards 5-hydroxytryptamine 1A receptor from rat brain using [3H]-8-OH-DPAT as radioligand
T1 sequence (P19327 whole entry): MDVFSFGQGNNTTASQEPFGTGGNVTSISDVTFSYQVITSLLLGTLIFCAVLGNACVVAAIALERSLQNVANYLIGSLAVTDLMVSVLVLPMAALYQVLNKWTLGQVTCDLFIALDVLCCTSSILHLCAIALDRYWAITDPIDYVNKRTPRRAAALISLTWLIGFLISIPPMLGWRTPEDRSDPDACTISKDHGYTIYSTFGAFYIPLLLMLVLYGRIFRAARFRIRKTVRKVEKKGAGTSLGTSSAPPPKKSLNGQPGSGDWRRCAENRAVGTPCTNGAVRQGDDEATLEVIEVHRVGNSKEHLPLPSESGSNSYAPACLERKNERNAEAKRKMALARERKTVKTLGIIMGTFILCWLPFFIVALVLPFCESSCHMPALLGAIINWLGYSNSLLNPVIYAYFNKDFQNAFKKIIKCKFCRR

[2] = molecular target: T2, Adrenergic receptor alpha-1 (Homo sapiens, UniProt P35348+P25100+P35368); assay: Binding affinity towards Alpha-1 adrenergic receptor in human cortex membranes; format: cell membranes
T2 sequence (P35348 whole entry): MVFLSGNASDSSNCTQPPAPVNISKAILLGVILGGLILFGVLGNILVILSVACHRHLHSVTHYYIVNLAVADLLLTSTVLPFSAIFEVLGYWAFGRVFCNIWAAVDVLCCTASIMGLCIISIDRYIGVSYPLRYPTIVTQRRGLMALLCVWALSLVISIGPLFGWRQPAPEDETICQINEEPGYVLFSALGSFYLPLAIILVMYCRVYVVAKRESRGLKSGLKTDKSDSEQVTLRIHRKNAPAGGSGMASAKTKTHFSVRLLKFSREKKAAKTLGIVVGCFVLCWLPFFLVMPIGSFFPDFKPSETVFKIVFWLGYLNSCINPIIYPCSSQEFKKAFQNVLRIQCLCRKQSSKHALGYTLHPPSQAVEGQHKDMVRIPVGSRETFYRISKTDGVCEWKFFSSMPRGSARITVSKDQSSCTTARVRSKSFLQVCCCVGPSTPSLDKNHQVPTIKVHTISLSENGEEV
T2 sequence (P25100 whole entry): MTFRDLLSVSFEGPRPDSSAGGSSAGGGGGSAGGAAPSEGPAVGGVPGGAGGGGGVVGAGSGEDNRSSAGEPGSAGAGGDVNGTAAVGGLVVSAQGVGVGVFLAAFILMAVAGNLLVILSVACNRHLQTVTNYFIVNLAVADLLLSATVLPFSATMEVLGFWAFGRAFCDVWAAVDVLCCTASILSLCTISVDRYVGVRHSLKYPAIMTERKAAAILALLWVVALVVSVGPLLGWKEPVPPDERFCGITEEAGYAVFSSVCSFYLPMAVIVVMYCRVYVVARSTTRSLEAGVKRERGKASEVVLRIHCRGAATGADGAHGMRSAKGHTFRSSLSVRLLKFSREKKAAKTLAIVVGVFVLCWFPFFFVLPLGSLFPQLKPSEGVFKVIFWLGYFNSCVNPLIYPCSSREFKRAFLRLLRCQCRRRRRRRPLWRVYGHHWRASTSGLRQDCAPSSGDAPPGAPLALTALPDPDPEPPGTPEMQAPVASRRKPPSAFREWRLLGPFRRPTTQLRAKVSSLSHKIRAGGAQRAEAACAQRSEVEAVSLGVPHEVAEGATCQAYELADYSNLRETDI
T2 sequence (P35368 whole entry): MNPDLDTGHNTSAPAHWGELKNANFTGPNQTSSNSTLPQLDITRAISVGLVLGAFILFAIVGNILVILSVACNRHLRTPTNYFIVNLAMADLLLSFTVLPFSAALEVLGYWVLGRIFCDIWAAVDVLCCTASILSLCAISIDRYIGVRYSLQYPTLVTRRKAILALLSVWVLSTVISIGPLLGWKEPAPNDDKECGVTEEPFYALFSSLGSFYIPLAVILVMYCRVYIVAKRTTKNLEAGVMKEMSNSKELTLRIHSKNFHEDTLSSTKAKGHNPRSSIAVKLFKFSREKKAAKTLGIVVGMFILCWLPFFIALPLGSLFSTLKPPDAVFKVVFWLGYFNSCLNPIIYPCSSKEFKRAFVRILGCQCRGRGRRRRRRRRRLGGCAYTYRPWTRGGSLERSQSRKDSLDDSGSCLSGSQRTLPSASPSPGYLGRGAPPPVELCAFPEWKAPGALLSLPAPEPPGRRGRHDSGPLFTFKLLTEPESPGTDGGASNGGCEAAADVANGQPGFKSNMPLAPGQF

[3] = test system: Mus musculus; assay: Antagonistic activity against apomorphine induced climbing in the mouse after po administration; format: functional
Procedure, shortened: (§1)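 Male CD1 mice (20–25 g), groups of 10, dosed po with compound or vehicle ([…]) at set times before apomorphine 0.88 mg/kg sc. Each mouse placed in an inverted open-ended wire cage; climbing scored 0–2 at 10 and 20 min after apomorphine.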

[4] = molecular target: T3, 5-hydroxytryptamine receptor 1A (Rattus norvegicus) (UniProt P19327); assay: The compound was tested binding affinity against 5-hydroxytryptamine 1A receptor from rat brain using [3H]8-OH-DPAT as radioligand at 10e-6 M.
T3 sequence (whole entry): T1 sequence (P19327 whole entry)
Procedure, shortened: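 Adult male CD rat hippocampal membranes (endogenous 5-HT removed by 37 °C, 10 min incubation) in 50 mM Tris-HCl pH 7.7 plus CaCl2, ascorbate, pargyline; incubated with 2 nM [3H]8-OH-DPAT and test compound at 10⁻⁶ M, 30 min, 25 °C; 10 μM 5-HT defines nonspecific binding. Specific binding with and without compound gives percent displacement.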

[5] = test system: Rattus norvegicus; assay: The compound was tested in vivo for induction of catalepsy in rat after ip administration; format: functional
Procedure, shortened: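 Male rats (130–190 g), groups of five, injected ip with compound solution (1 mL/kg). Catalepsy assessed at three times by placing each paw on a 45 mm rubber bung; a paw held 15 s scores 1 (group maximum 20 = 100%). ED50 from percent catalepsy at the final reading, by adapted Litchfield–Wilcoxon.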

[6] = molecular target: Adrenergic receptor alpha-1 (Homo sapiens) (UniProt P35348+P25100+P35368); assay: Compound was tested for binding affinity towards Alpha-1 adrenergic receptor in human cortex membranes; format: cell membranes; conditions: concentration not given here
Procedure, shortened: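 Postmortem human cortex membranes (stored −80 °C, final in 50 mM Tris-HCl pH 7.6) incubated with [3H]prazosin 0.1 nM and compound at 10⁻⁶ M or 10 concentrations, 30 min at 30 °C; phentolamine 5 μM defines nonspecific binding. Bound ligand by filtration and scintillation counting; Ki from IC50 by Cheng–Prusoff, ±SEM; percentages are displacement at 10⁻⁶ M.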

[7] = test system: Mus musculus; assay: The compound was tested for antagonistic activity against apomorphine induced climbing in the mouse, percentages are for reduction in climbing after peroral administration; format: functional; conditions: po
Procedure, shortened: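 Groups of 10 male CD1 mice (20–25 g) dosed po with test compound or vehicle at set times before apomorphine 0.88 mg/kg sc. Mice were placed singly in inverted wire cages and climbing was scored 0–2 at 10 and 20 min after apomorphine. Percent reduction in climbing is given at the stated dose.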

[8] = test system: Mus musculus; assay: Percent reduction in apomorphine induced climbing in mouse at 50 mg/Kg of compound given perorally; format: functional
Procedure, shortened: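 Male CD1 mice (20–25 g), groups of 10, given compound po (vehicle 0.1 mL/kg) at 50 mg/kg before apomorphine 0.88 mg/kg sc. Climbing in inverted open-ended wire cages scored 0–2 at 10 and 20 min after apomorphine; percent reduction in climbing at that dose reported.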

[9] = test system: Mus musculus; assay: The compound was tested for antagonistic activity against apomorphine induced climbing in the mouse after po administration; format: functional; procedure, shortened: as §1

SMILES	pKi [1]	Ki [2]	ED50 [3]	ED50 [5]	other results
c1ccc(N2CCC(CNCC3COc4ccccc4O3)CC2)cc1 (centres undefined)	7.54	47 nM	39 mg/kg		
COc1ccccc1N1CCC(CNCC2COc3cccc(O)c3O2)CC1 (centres undefined)		> 500 nM	33 mg/kg		inhibition [4]: 94%
c1ccc2c(c1)OCC(CNCC1CCN(c3cccc4c3OCC4)CC1)O2 (centres undefined)	8.52	33 nM	18 mg/kg	107 mg/kg	
COc1ccccc1N1CCC(CNCC2COc3cccc(F)c3O2)CC1 (centres undefined)	7.80	12 nM	4 mg/kg	23 mg/kg	
c1ccc(N2CCC(CNCC3COc4ccccc4O3)CC2)nc1 (stereo in doubt; 12) [listing 1 of 2 here]					inhibition [4]: 98%; inhibition [6]: 98%
Clc1ccccc1N1CCC(CNCC2COc3ccccc3O2)CC1 (centres undefined)	7.77	94 nM			
CN1CCN(C2=Nc3cc(Cl)ccc3Nc3ccccc32)CC1 [CLOZAPINE]				33.9 mg/kg	ED50 [7]: 9.5 mg/kg
Cc1cc2c(s1)Nc1ccccc1N=C2N1CCN(C)CC1 [OLANZAPINE]			4.87 mg/kg	6.07 mg/kg	
c1cnc(NCC2CCN(CC3COc4ccccc4O3)CC2)nc1 (stereo in doubt; 9)	6.33	208 nM			
COc1cccc2c1OCC(CNCC1CCN(c3ncccn3)CC1)O2 (centres undefined)	6.89	234 nM			
Cc1nc2n(c(=O)c1CCN1CCC(c3noc4cc(F)ccc34)CC1)CCCC2 [RISPERIDONE]				1.75 mg/kg	ED50 [7]: 0.3 mg/kg
c1ccc(N2CCC(CNCC3COc4ccccc4O3)CC2)nc1 (stereo in doubt; 13) [listing 1 of 2 here]					Reduction [8]: 55%
c1ccc(N2CCC(CNCC3COc4ccccc4O3)CC2)nc1 (stereo in doubt; 12) [listing 2 of 2 here]			23 mg/kg		
COc1cccc(N2CCC(CNCC3COc4ccccc4O3)CC2)c1 (centres undefined)					Reduction [9]: 45%
c1ccc(N2CCC(CNCC3COc4ccccc4O3)CC2)nc1 (stereo in doubt; 13) [listing 2 of 2 here]					inhibition [4]: 82%; inhibition [6]: 84%
O=C(CCCN1CCC(O)(c2ccc(Cl)cc2)CC1)c1ccc(F)cc1 [HALOPERIDOL]				0.44 mg/kg	ED50 [7]: 0.16 mg/kg
CC1Oc2ccccc2OC1CNCC1CCN(c2ncccn2)CC1 (centres undefined)	< 6.30	> 500 nM	134 mg/kg	775 mg/kg	
COc1cccc2c1OC(CNCC1CCN(c3ncccn3)CC1)CO2 (centres undefined)	9.22	2.3 nM	2.4 mg/kg		
c1cnc(N2CCC(CNC[C@H]3COc4ccccc4O3)CC2)nc1	8.57	18 nM	9 mg/kg	44 mg/kg	

More lines, main results first:

pKi [1]	Ki [2]	SMILES	ED50 [3]	ED50 [5]	other results
7.70	20 nM	COc1ccccc1NCC1CCN(CC2COc3ccccc3O2)CC1 (centres undefined)	62 mg/kg		
7.43	74 nM	COc1ccccc1N1CCC(CNC[C@@H]2COc3ccccc3O2)CC1	38 mg/kg		
8.51		c1cnc(NCCCNCC2COc3ccccc3O2)nc1 (centres undefined)	6 mg/kg		
6.71	132 nM	CC1(CNCC2CCN(c3ncccn3)CC2)COc2ccccc2O1 (centres undefined)			
7.60	117 nM	c1cnc(N2CCC(CNC[C@@H]3COc4ccccc4O3)CC2)nc1			Reduction [8]: 77%
8.10	23 nM	COc1ccccc1N1CCC(CNC[C@H]2COc3ccccc3O2)CC1	7 mg/kg	50 mg/kg	
	348 nM	CN(CC1CCN(c2ncccn2)CC1)CC1COc2ccccc2O1 (centres undefined)			inhibition [4]: 85%
7.82	44 nM	COc1ccc(N2CCC(CNCC3COc4ccccc4O3)CC2)cc1 (centres undefined)	11 mg/kg		
7.68	23 nM	c1cnc(NCC2CCN(CC3COc4ccccc4O3)CC2)nc1 (stereo in doubt; 8)			
7.74	38 nM	c1ccc2c(c1)OCC(CNCC1CCN(c3cccc4c3OCCO4)CC1)O2 (centres undefined)	32 mg/kg	> 200 mg/kg	
